Results as given in ChEMBL document CHEMBL2346608, “New annelated thieno[2,3-e][1,2,3]triazolo[1,5-a]pyrimidines, with potent anticancer activity, designed through VLAK protocol” (2013).

Assays:
Assay type in all cases: functional
DU-145 = test: Antiproliferative activity against human DU145 cells after 48 hrs by sulforhodamine B assay; details: DU-145, 48 h
Procedure, shortened: (§1)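 Cells grown in RPMI 1640 with 5% FBS and 2 mM L-glutamine, plated at 5000–40,000 cells/well and preincubated 24 h at 37 °C, 5% CO2. Five drug concentrations (10-fold or ½-log dilutions from DMSO stocks) applied for 48 h. TCA-fixed (final 10% adherent, 16% suspension), SRB-stained, A515 read. Growth versus time-zero and control wells gave GI50, TGI, LC50.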

NCI/ADR-RES = test: Antiproliferative activity against human NCI/ADR-RES cells after 48 hrs by sulforhodamine B assay; procedure, shortened: as §1
NCI-H522 = test: Antiproliferative activity against human NCI-H522 cells after 48 hrs by sulforhodamine B assay; details: NCI-H522, 48 h; procedure, shortened: as §1
NCI-H23 = test: Antiproliferative activity against human NCI-H23 cells after 48 hrs by sulforhodamine B assay; details: NCI-H23, 48 h; procedure, shortened: as §1
HOP-62 = test: Antiproliferative activity against human HOP62 cells after 48 hrs by sulforhodamine B assay; details: HOP-62, 48 h; procedure, shortened: as §1
[1] = Antiproliferative activity against human EKVX cells after 48 hrs by sulforhodamine B assay; procedure, shortened: as §1
UACC-62 = test: Antiproliferative activity against human UACC62 cells after 48 hrs by sulforhodamine B assay; details: UACC-62, 48 h
Procedure, shortened: (§2)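 Cells in RPMI 1640 with 5% FBS and 2 mM L-glutamine were seeded at 5000–40,000/well according to doubling time and preincubated 24 h at 37 °C in 5% CO2. Time-zero plates were TCA-fixed when drug was added. Five 10-fold or ½-log dilutions from DMSO stocks were added for 48 h. After SRB staining, A515 was read and GI50 derived from [(Ti−Tz)/(C−Tz)]×100 = 50.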

SK-MEL-28 = test: Antiproliferative activity against human SK-MEL-28 cells after 48 hrs by sulforhodamine B assay; details: SK-MEL-28, 48 h; procedure, shortened: as §1
MDA-MB-435 = test: Antiproliferative activity against human MDA-MB-435 cells after 48 hrs by sulforhodamine B assay; details: MDA-MB-435, 48 h; procedure, shortened: as §1
LOX IMVI = test: Antiproliferative activity against human LOXIMVI cells after 48 hrs by sulforhodamine B assay; procedure, shortened: as §1
RPMI-8226 = test: Antiproliferative activity against human RPMI8226 cells after 48 hrs by sulforhodamine B assay; details: RPMI-8226, 48 h; procedure, shortened: as §1
K562 = test: Antiproliferative activity against human K562 cells after 48 hrs by sulforhodamine B assay; details: K562, 48 h; procedure, shortened: as §1
MOLT-4 = test: Antiproliferative activity against human MOLT4 cells after 48 hrs by sulforhodamine B assay; details: MOLT-4, 48 h; procedure, shortened: as §1
CCRF-CEM = test: Antiproliferative activity against human CCRF-CEM cells after 48 hrs by sulforhodamine B assay; procedure, shortened: as §1
SW-620 = test: Antiproliferative activity against human SW620 cells after 48 hrs by sulforhodamine B assay; details: SW-620, 48 h; procedure, shortened: as §2
KM12 = test: Antiproliferative activity against human KM12 cells after 48 hrs by sulforhodamine B assay; details: KM12, 48 h; procedure, shortened: as §1
HT-29 = test: Antiproliferative activity against human HT-29 cells after 48 hrs by sulforhodamine B assay; details: HT-29, 48 h; procedure, shortened: as §1
HCT-116 = test: Antiproliferative activity against human HCT116 cells after 48 hrs by sulforhodamine B assay; details: HCT-116, 48 h; procedure, shortened: as §1
COLO 205 = test: Antiproliferative activity against human COLO205 cells after 48 hrs by sulforhodamine B assay; details: COLO 205, 48 h; procedure, shortened: as §1
SF-539 = test: Antiproliferative activity against human SF539 cells after 48 hrs by sulforhodamine B assay; details: SF-539, 48 h; procedure, shortened: as §1
SNB-19 = test: Antiproliferative activity against human SNB19 cells after 48 hrs by sulforhodamine B assay; details: SNB-19, 48 h; procedure, shortened: as §1
SF-268 = test: Antiproliferative activity against human SF268 cells after 48 hrs by sulforhodamine B assay; details: SF-268, 48 h; procedure, shortened: as §1
T47D = test: Antiproliferative activity against human T47D cells after 48 hrs by sulforhodamine B assay; procedure, shortened: as §2
[2] = Antiproliferative activity against human Hs 578T cells after 48 hrs by sulforhodamine B assay; procedure, shortened: as §1
TK-10 = test: Antiproliferative activity against human TK10 cells after 48 hrs by sulforhodamine B assay; details: TK-10, 48 h; procedure, shortened: as §2
UO-31 = test: Antiproliferative activity against human UO31 cells after 48 hrs by sulforhodamine B assay; details: UO-31, 48 h; procedure, shortened: as §2
SN12C = test: Antiproliferative activity against human SN12C cells after 48 hrs by sulforhodamine B assay; procedure, shortened: as §1
RXF 393 = test: Antiproliferative activity against human RXF393 cells after 48 hrs by sulforhodamine B assay; details: RXF 393, 48 h; procedure, shortened: as §1
ACHN = test: Antiproliferative activity against human ACHN cells after 48 hrs by sulforhodamine B assay; procedure, shortened: as §1
786-0 = test: Antiproliferative activity against human 786-0 cells after 48 hrs by sulforhodamine B assay; details: 786-0, 48 h; procedure, shortened: as §1
[3] = read-out: pLC50 (the source's name) (converted)

For `CN1CCN(CCCn2c(=O)c3sc4ncccc4c3n3nnc(-c4ccccc4)c23)CC1`, which GI50 (DU-145) is on record?
The GI50 was 5.89 µM.

What about the LC50 (DU-145) of the same compound?
The LC50 was 25.1 µM.

What about the TGI (DU-145; read-out: pTGI (converted)) of the same compound?
Its TGI is 12.3 µM.

And the GI50 (NCI/ADR-RES)?
Its GI50 is 7.24 µM.

And the LC50 (NCI/ADR-RES)?
Its LC50 is 28.2 µM.

And the TGI (NCI/ADR-RES; read-out: pTGI (converted))?
Its TGI is 14.1 µM.

And the GI50 (NCI-H522)?
The GI50 was 7.24 µM.

And the LC50 (NCI-H522)?
Its LC50 is 28.8 µM.

What about the TGI (NCI-H522; read-out: pTGI (converted)) of the same compound?
The TGI was 14.5 µM.

And the GI50 (NCI-H23)?
Its GI50 is 8.13 µM.

And the LC50 (NCI-H23)?
The LC50 was 28.8 µM.

What about the TGI (NCI-H23; read-out: pTGI (converted)) of the same compound?
Its TGI is 15.5 µM.

What about the GI50 (HOP-62) of the same compound?
Its GI50 is 8.13 µM.

And the LC50 (HOP-62)?
Its LC50 is 28.8 µM.

And the TGI (HOP-62; read-out: pTGI (converted))?
The TGI was 15.5 µM.

And the GI50 [1]?
The GI50 was 6.46 µM.

What about the LC50 [1] of the same compound?
The LC50 was 27.5 µM.

And the TGI ([1]; read-out: pTGI (converted))?
The TGI was 13.2 µM.

What about the GI50 (UACC-62) of the same compound?
The GI50 was 8.91 µM.

And the LC50 (concentration killing 50% of cells) (UACC-62)?
Its LC50 (concentration killing 50% of cells) is 29.5 µM.

What about the TGI (UACC-62; read-out: pTGI (converted)) of the same compound?
Its TGI is 16.2 µM.

And the GI50 (SK-MEL-28)?
The GI50 was 8.71 µM.

What about the LC50 (SK-MEL-28) of the same compound?
The LC50 was 28.2 µM.

And the TGI (SK-MEL-28; read-out: pTGI (converted))?
Its TGI is 15.8 µM.

What about the GI50 (MDA-MB-435) of the same compound?
The GI50 was 1.17 µM.

What about the LC50 (MDA-MB-435) of the same compound?
Its LC50 is 13.2 µM.

What about the TGI (MDA-MB-435; read-out: pTGI (converted)) of the same compound?
The TGI was 3.02 µM.

And the GI50 (LOX IMVI)?
Its GI50 is 5.37 µM.

And the CC50 (LOX IMVI; [3])?
Its CC50 is 25.1 µM.

And the TGI (LOX IMVI; read-out: pTGI (converted))?
Its TGI is 11.5 µM.

And the GI50 (RPMI-8226)?
The GI50 was 6.17 µM.

What about the CC50 (RPMI-8226; [3]) of the same compound?
Its CC50 is 40.7 µM.

And the TGI (RPMI-8226; read-out: pTGI (converted))?
The TGI was 15.8 µM.

What about the GI50 (K562) of the same compound?
The GI50 was 0.871 µM.

And the LC50 (concentration killing 50% of cells) (K562)?
Its LC50 (concentration killing 50% of cells) is 4.79 µM.

And the TGI (K562; read-out: pTGI (converted))?
Its TGI is 2.04 µM.

And the GI50 (MOLT-4)?
Its GI50 is 1.55 µM.

And the LC50 (MOLT-4)?
The LC50 was 21.4 µM.

What about the TGI (MOLT-4; read-out: pTGI (converted)) of the same compound?
The TGI was 4.9 µM.

And the GI50 (CCRF-CEM)?
The GI50 was 1.55 µM.

And the LC50 (CCRF-CEM)?
The LC50 was 24.5 µM.

And the TGI (CCRF-CEM; read-out: pTGI (converted))?
Its TGI is 5.25 µM.

And the GI50 (SW-620)?
Its GI50 is 5.37 µM.

And the LC50 (SW-620)?
Its LC50 is 24.5 µM.

What about the TGI (SW-620; read-out: pTGI (converted)) of the same compound?
The TGI was 11.5 µM.

And the GI50 (KM12)?
Its GI50 is 4.27 µM.

And the LC50 (KM12)?
The LC50 was 24.5 µM.

And the TGI (KM12; read-out: pTGI (converted))?
Its TGI is 10.7 µM.

What about the GI50 (HT-29) of the same compound?
Its GI50 is 2.88 µM.

And the LC50 (HT-29)?
Its LC50 is 23.4 µM.

What about the TGI (HT-29; read-out: pTGI (converted)) of the same compound?
The TGI was 9.55 µM.

What about the GI50 (HCT-116) of the same compound?
Its GI50 is 5.25 µM.

What about the LC50 (HCT-116) of the same compound?
The LC50 was 26.3 µM.

What about the TGI (HCT-116; read-out: pTGI (converted)) of the same compound?
The TGI was 11.7 µM.

And the GI50 (COLO 205)?
Its GI50 is 7.41 µM.

What about the LC50 (COLO 205) of the same compound?
Its LC50 is 28.8 µM.

And the TGI (COLO 205; read-out: pTGI (converted))?
The TGI was 14.5 µM.

And the GI50 (SF-539)?
The GI50 was 5.75 µM.

What about the LC50 (SF-539) of the same compound?
Its LC50 is 30.9 µM.

And the TGI (SF-539; read-out: pTGI (converted))?
The TGI was 13.5 µM.

What about the GI50 (SNB-19) of the same compound?
The GI50 was 8.32 µM.

And the LC50 (SNB-19)?
The LC50 was 29.5 µM.

And the TGI (SNB-19; read-out: pTGI (converted))?
Its TGI is 15.8 µM.

What about the GI50 (SF-268) of the same compound?
The GI50 was 6.46 µM.

And the LC50 (SF-268)?
Its LC50 is 26.9 µM.

And the TGI (SF-268; read-out: pTGI (converted))?
Its TGI is 13.2 µM.

What about the GI50 (T47D) of the same compound?
The GI50 was 7.94 µM.

What about the LC50 (T47D) of the same compound?
The LC50 was 31.6 µM.

And the TGI (T47D; read-out: pTGI (converted))?
Its TGI is 15.8 µM.

What about the GI50 [2] of the same compound?
The GI50 was 6.46 µM.

What about the LC50 [2] of the same compound?
The LC50 was 39.8 µM.

What about the TGI ([2]; read-out: pTGI (converted)) of the same compound?
Its TGI is 16.2 µM.

And the GI50 (TK-10)?
The GI50 was 6.92 µM.

And the LC50 (TK-10)?
The LC50 was 26.9 µM.

And the TGI (TK-10; read-out: pTGI (converted))?
Its TGI is 13.5 µM.

What about the GI50 (UO-31) of the same compound?
The GI50 was 5.13 µM.

And the LC50 (UO-31)?
Its LC50 is 28.2 µM.

What about the TGI (UO-31; read-out: pTGI (converted)) of the same compound?
Its TGI is 12 µM.

And the GI50 (SN12C)?
Its GI50 is 7.24 µM.

And the LC50 (SN12C)?
Its LC50 is 28.2 µM.

And the TGI (SN12C; read-out: pTGI (converted))?
Its TGI is 14.1 µM.

And the GI50 (RXF 393)?
The GI50 was 6.31 µM.

And the LC50 (RXF 393)?
Its LC50 is 28.2 µM.

What about the TGI (RXF 393; read-out: pTGI (converted)) of the same compound?
The TGI was 13.5 µM.

What about the GI50 (ACHN) of the same compound?
The GI50 was 8.13 µM.

What about the LC50 (50% lethal concentration) (ACHN) of the same compound?
Its LC50 (50% lethal concentration) is 27.5 µM.

And the TGI (ACHN; read-out: pTGI (converted))?
The TGI was 15.1 µM.

What about the GI50 (786-0) of the same compound?
The GI50 was 7.41 µM.

And the CC50 (786-0; [3])?
The CC50 was 28.8 µM.

What about the TGI (786-0; read-out: pTGI (converted)) of the same compound?
Its TGI is 14.5 µM.
